# A selection: hits, their analogues and other compounds. The true share with any hit is near 2%.
# CHRM5 PAM = positive allosteric modulators of human muscarinic M5 receptor; P08912; hit rate 0.3% among 360,000; activation, % at 3 µM; CHO-K1 hM5, Fluo-8 calcium, ACh EC20 PAM; 0% = ACh EC20, 100% = ACh EC100;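 active = activation above the run cutoff, the mean activation of all test compounds plus 3 SD, cut at about 18% in these data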
#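 system = human M5 receptor in CHO-K1 cells | compound = one concentration, 3 µM final (nominal) | schedule = Post-acetylcholine fluorescence recording 140 s | signal = Fluo-8 calcium dye fluorescence, kinetic read | benchmarks = low control EC20 acetylcholine (0%), high control EC100 acetylcholine (100%) | repeats = singlicate, one well per test compound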
# M1 ag = agonists of human M1 muscarinic receptor | activation, % at 3 µM | AID 588814 | hit rate 0.33% among 360,000 | P11229 | CHO-K1 hM1, Fluo-8 calcium fluorescence, agonist mode; 0% DMSO, 100% acetylcholine EC100;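 active = activation above the run's mean compound activation plus 3 SD, cut at about 16% in these data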;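 note: peak over basal fluorescence ratio within a 140 s kinetic read after compound addition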
# Target sequence (P11229 whole entry, looked up): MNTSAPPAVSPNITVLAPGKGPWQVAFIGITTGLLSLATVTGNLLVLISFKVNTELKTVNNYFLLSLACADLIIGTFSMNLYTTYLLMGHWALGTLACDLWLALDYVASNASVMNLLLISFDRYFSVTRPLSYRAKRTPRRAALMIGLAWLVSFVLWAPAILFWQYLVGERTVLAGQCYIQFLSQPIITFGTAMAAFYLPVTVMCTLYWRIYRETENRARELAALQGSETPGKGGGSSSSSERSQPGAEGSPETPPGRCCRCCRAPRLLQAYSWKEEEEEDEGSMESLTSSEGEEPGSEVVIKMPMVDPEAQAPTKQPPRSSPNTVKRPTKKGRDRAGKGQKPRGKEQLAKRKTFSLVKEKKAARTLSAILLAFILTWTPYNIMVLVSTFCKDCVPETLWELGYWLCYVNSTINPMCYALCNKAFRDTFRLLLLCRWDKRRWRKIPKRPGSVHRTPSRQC
# CHRM1 antagonist = human CHRM1 antagonism | inhibition, % at 3 µM | hit rate 1.3% among 360,000 | P11229 | AID 588852 | CHO-K1 hM1, Fluo-8 calcium fluorescence, ACh EC80 antagonist;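 active = percent inhibition above its own plate's cutoff, namely the mean of that plate's compound wells plus 3 SD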;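 note: peak over basal fluorescence ratio during 140 s after agonist addition; 0% = ACh EC80 plus DMSO and 100% = DMSO alone without agonist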
# CHRM5 agonist = CHRM5 agonism in calcium assay | CHO-K1 hM5 cells, Fluo-8 calcium fluorescence; 0% DMSO wells, 100% maximal acetylcholine response | activation, % at 3 µM | hit rate 0.19% among 360,000 | AID 624037;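 active = activation above the run's mean over test compounds plus 3 SD, cut at about 23% in these data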;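 note: signal is peak over basal fluorescence ratio across the kinetic read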
# CHRM1 PAM = positive allosteric modulators of human M1 muscarinic receptor; hit rate 0.088% among 360,000; P11229; activation, % at 3 µM; CHO-K1 hM1, Fluo-8 calcium fluorescence, ACh EC20; 0% = ACh EC20, 100% = maximal ACh; in the data active = activation above about 19%, passing the limit was not always enough
# M5 antag = antagonists of human muscarinic M5 receptor (CHRM5) | P08912 | CHO-hM5 cells, Fluo-8 calcium fluorescence, ACh EC80 | inhibition, % at 3 µM | hit rate 0.59% among 360,000 | AID 624040;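 active = inhibition above a per-plate cutoff, the mean of that plate's test compounds plus 3 SD, cut at about 27% in these data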;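 note: 0% = acetylcholine EC80 with DMSO and 100% = DMSO without agonist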
# An asterisk follows results filed as active; nt = no result shown.
SMILES,CHRM5 PAM,M1 ag,CHRM1 antagonist,CHRM5 agonist,CHRM1 PAM,M5 antag
CC(C)Cn1c(N)c(C(=O)COC(=O)/C=C/c2cccs2)c(=O)n(C)c1=O,-14,5,9,8,-5,16
CCOC(=O)c1c(NC(=O)COC(=O)CCOc2ccc(C)cc2)sc(C(=O)N(C)C)c1C,19*,-4,-8,0,8,-26
O=C(CN1CCCCC1)NC(=O)NC1CCCCC1,-17,-2,-19,-5,13,55*
O=C(O)c1ccc(N/N=C/c2ccc(-c3cccc(Cl)c3)o2)cc1,11,6,4,14,-2,-2
O=C(Oc1cccc(Nc2ncnc3ccccc23)c1)c1ccccc1Cl,-27,3,25*,1,-15,45*
COc1cc(OC)c(OC)cc1CN1CCN(Cc2ccc(C(F)(F)F)cc2)CC1,22*,-1,8,0,-5,-7
CS(=O)CSc1nc2c(cc1C#N)CCCC2 (stereo not given),-24,-12,95*,-4,-36,22
Cc1ccc(S(=O)(=O)N2[C@H](CC(=O)c3ccc(F)cc3)OC[C@@H]2C(C)C)cc1,-2,nt,nt,-4,nt,-2
Cc1ccccc1CNc1ncnc2cc(Cl)ccc12,0,-1,-7,0,1,1
CC(=O)NN1C(=O)/C(=C\c2ccc(O)cc2)SC1=S,-4,4,-2,11,-2,0
COc1ccc(C2(C)NC(=O)N(CC(=O)c3cc(C)n(C4CC4)c3C)C2=O)cc1 (stereo not given),-7,40*,0,42*,5,0
CN(C)CCNc1ncnc2c1ncn2[C@H]1CN(CCc2ccccc2)C[C@@H](CO)O1,-6,3,-11,4,19,5
Cc1c(C(=O)OCCN2CCCCC2)oc2ccccc12,-11,-4,92*,-8,-21,1
C=CC[N+]1(CC#CCOC(c2ccccc2)c2ccccc2)CCOCC1,0,-14,49*,-7,-28,1
c1ccc(C2[C@H]3CN(CC4CCCCC4)[C@H](c4ccccc4)C34CC2(c2ccccc2)C4)cc1 (stereo not given in full),5,-9,8,-3,-10,-6
CN(C)c1ccc(/C=N/n2c(-c3ccccc3Br)n[nH]c2=S)cc1,-9,-6,32*,-14,-25,7
Cc1cccnc1NC(=O)Nc1cccc(F)c1,-2,0,-12,1,14,-1
CCNC(=O)COC(=O)c1cc(-c2ccc(OC)cc2)nc2ccccc12,-20,-3,14*,-1,-9,8
O=C(CSc1nnc2ccc(-c3ccccc3)nn12)NCC1CCCO1 (stereo not given),4,-5,-11,-5,8,1
C[C@@H]1CN([C@@H](C)CO)C(=O)c2cc(C#CCN(C)C)cnc2O[C@H]1CN(C)Cc1ccc2c(c1)OCO2,-2,-11,62*,-3,-30,3
O=C(COc1ccccc1)NC(=S)Nc1cccc2cc(O)ccc12,-5,19*,-4,9,10,8
CCOC(=O)N1CCN(C(=O)c2ccc(N(Cc3ccccc3Cl)S(C)(=O)=O)cc2)CC1,4,3,-5,0,32*,-4
Cn1cc(SCC(=O)Nc2ccc3c(c2)OCO3)c2ccccc21,-3,-6,-18,0,12,0
COc1ccc(CC(=O)Nc2cccc(-c3nnc(-c4ccccc4)o3)c2)cc1OC,-7,2,29*,6,-16,-2
C[C@H](CO)N1C[C@H](C)[C@H](CN(C)S(=O)(=O)c2ccc(F)cc2)OCc2cnnn2CCCC1=O,2,-6,-9,-1,0,-7
CCOc1ccc2[nH]c3c(NCCCOC)ncnc3c2c1,-8,-10,3,-4,-5,22
CCOC(=O)CN1C(c2ccc(O)cc2)Nc2ccc(Br)cc2C1c1ccccc1 (stereo not given),-6,-8,-1,-5,-6,1
CSC1=NC=C(C#N)C2=NC(c3c(Cl)cccc3Cl)NN12 (stereo not given),-2,-10,11,9,-3,-1
Cc1cccc(NC(=O)c2ccc(F)c(S(=O)(=O)NCc3ccco3)c2)c1,19*,3,-17,2,12,-16

# Screening results deposited in PubChem by The Scripps Research Institute Molecular Screening Center.
